The nature of series [1]: […]. The method, boiled down:
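Cells washed in low-Ca buffer (pH 7.4, 2 mM CaCl₂) with 0.625 mM probenecid. Glutamate ± compound added in 20 mM CaCl₂ buffer. Ca²⁺ fluorescence read; pEC50 is the mean of two experiments run in duplicate.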

Series [2] in a line: Intrinsic clearance in rat liver microsomes. It is filed as ADME, Microsome.
A short description of series [3]: Intrinsic clearance in human liver microsomes. The class given is ADME, Microsome.
Series [4] in a line: Volume of distribution at steady state in Wistar rat at 2 mg/kg, iv. The class given is ADME, organism-based. Also noted: dose 2 mg/kg, route intravenous. Particulars: in vivo, read-out: Vdss.
Series [5] can be described thus: Permeability from apical to basolateral side of human Caco-2 cells. The class given is ADME, cell-based. Particulars: read-out: permeability. For orientation: Caco-2 monolayers are a common model of the intestinal barrier.
Series [6] is described as follows: Permeability from basolateral to apical side of human Caco-2 cells. It is filed as ADME, cell-based. The conditions noted are these: read-out: permeability.
A short description of series [7]: Clearance in Wistar rat at 2 mg/kg, iv. It is filed as ADME, organism-based. Also noted: dose 2 mg/kg, route intravenous. The conditions noted are these: in vivo.
A short description of series [8]: Half life in Wistar rat at 2 mg/kg, iv. It is filed as ADME, organism-based. Also noted: dose 2 mg/kg, route intravenous. Particulars: in vivo.
The nature of series [9]: Aqueous solubility of the compound. The class given is physicochemical.

Values after ≈ are worked out from the molar mass of the structure shown.

As for `O=C(Cn1nc(C(F)(F)F)c2c1CCCC2)Nc1sc2c(c1C(=O)N[C@@H]1CCNC1)CCCC2`, the pEC50 (as a rule, the EC50 on a negative log10 scale, so that one unit is a factor of ten) in series [1] worked out at 6.6.
The same measure, in the same setting: with `NC(=O)c1c(NC(=O)Cn2nc(C(F)(F)F)c3c2CCCC3)sc2c1CCCC2` the figure was 6.7; with `CN(C)CCNC(=O)c1c(NC(=O)Cn2nc(C(F)(F)F)c3c2CCCC3)sc2c1CCCC2`, 5.2.
As for `NCCCNC(=O)c1c(NC(=O)Cn2nc(C(F)(F)F)c3c2CCCC3)sc2c1CCCC2`, the values for the intrinsic clearance (microsomal CLint) in series [2] and in series [3] were 77 µL/min/mg and 17 µL/min/mg, respectively. The Vd in series [4] was 3.8 L/kg. Also, in series [5], the Papp A→B was determined as 3.4 ×10⁻⁶ cm/s. Also, the Papp B→A in series [6] turned out to be 5.5 ×10⁻⁶ cm/s. In addition, the clearance (commonly the volume of plasma or blood freed of the substance per unit of time) in [7] came out at 21 mL/min/kg. In series [8], the half-life (in general, the time needed for the level to fall by half in the phase considered) is 3.2 h. This molecule also registered a pEC50 in series [1] of 6.4.
As to `O=C(Cn1nc(C(F)(F)F)c2c1CCCC2)Nc1sc2c(c1C(=O)N[C@H]1CCNC1)CCCC2`, the pEC50 in series [1] is listed as 5.8.
In [1], `NC(=O)c1c(CO)csc1NC(=O)Cn1nc(C(F)(F)F)c2c1CCCC2` showed a pEC50 of 5.5.
Still for that read-out and setting: the same measure for `NC(=O)c1c(NC(=O)Cn2ccc(C(F)(F)F)n2)sc2c1CCCC2`: 5.3.
With `NC(=O)c1c(NC(=O)Cn2nc(C(F)(F)F)cc2C(F)(F)F)sc2c1CCCC2`, the values for the microsomal CLint in series [2] and in series [3] were 200 µL/min/mg and 174 µL/min/mg, respectively. The solubility – broadly, the concentration that dissolves in the medium under given conditions – in series [9] is under 1 µg/mL. Also, the pEC50 in series [1] is given as 5.8.
For `NC(=O)c1c(NC(=O)Cn2nc(C(F)(F)F)c3cnccc32)sc2c1CCCC2`, in series [2], the microsomal CLint (as a rule, the capacity of the preparation to metabolise the compound, expressed as a volume cleared per time) was determined as 91 µL/min/mg. In series [1], this molecule displayed a pEC50 of 6.4.
Take `Cc1cc(C)n(CC(=O)Nc2sc3c(c2C(N)=O)CCCC3)n1`: the pEC50 in series [1] is on record as under 4.5.
For the molecule `NC(=O)c1c(NC(=O)Cn2c(C(F)(F)F)nc3ccccc32)sc2c1CCCC2`, in series [1], the pEC50 is under 4.5.
`CCNC(=O)c1c(NC(=O)Cn2nc(C(F)(F)F)c3c2CCCC3)sc2c1CCCC2` had a pEC50 in series [1] of 6.5.
On to `O=C(Cn1nc(C(F)(F)F)c2c1CCCC2)Nc1sc2c(c1C(=O)NC1CC1)CCCC2`, for which the pEC50 in series [1] is on record as 6.2.
The same measure, in the same setting: the same measure for `CNCCNC(=O)c1c(NC(=O)Cn2nc(C(F)(F)F)c3c2CCCC3)sc2c1CCCC2`: 5.7.
Still for that read-out and setting: the same measure for `NCCCCNC(=O)c1c(NC(=O)Cn2nc(C(F)(F)F)c3c2CCCC3)sc2c1CCCC2`: 5.9; for `NCCNC(=O)c1c(NC(=O)Cn2nc(C(F)(F)F)c3c2CCCC3)sc2c1CCCC2`: 5.8.
Still for that read-out and setting: the same measure for `O=C(Cn1nc(C(F)(F)F)c2c1CCCC2)Nc1sc2c(c1C(=O)NCCO)CCCC2`: 7.3; for `CS(=O)(=O)NCCNC(=O)c1c(NC(=O)Cn2nc(C(F)(F)F)c3c2CCCC3)sc2c1CCCC2`: 7.
`O=C(Cn1nc(C(F)(F)F)c2c1CCCC2)Nc1sc2c(c1C(=O)NC1CNC1)CCCC2` showed a pEC50 in [1] of 6.5.
On the same count and under the same terms, with `O=C(Cn1nc(C(F)(F)F)c2c1CCCC2)Nc1sc2c(c1C(=O)NCC1CNC1)CCCC2` the figure was 6.2.
Turning to `NC(=O)c1ccsc1NC(=O)Cn1nc(C(F)(F)F)c2c1CCCC2`, the concentration in solution in [9] (solubility) was 10 µg/mL (≈ 26.9 µM). The pEC50 in series [1] was 5.2.
`Cc1sc(NC(=O)Cn2nc(C(F)(F)F)c3c2CCCC3)c(C(N)=O)c1C`: the pEC50 in series [1] was found to be 6.1.
Same read-out and setting: with `CCc1c(C)sc(NC(=O)Cn2nc(C(F)(F)F)c3c2CCCC3)c1C(N)=O` the figure was 6.2.
In [3], `NC(=O)c1c(NC(=O)Cn2nc(C(F)(F)F)c3c2CCCC3)sc2c1CCOC2` yielded a microsomal CLint of over 270 µL/min/mg. The molecule further yielded a pEC50 in [1] of 6.7.
Take `NC(=O)c1c(NC(=O)Cn2nc(C(F)(F)F)c3c2CCCC3)sc2c1CCNC2`: the pEC50 in [1] was determined as 5.3.
